Measured values: ChEMBL document CHEMBL1140158, “Soluble 3',6-substituted indirubins with enhanced selectivity toward glycogen synthase kinase -3 alter circadian period” (J Med Chem, 2008)
The source made the active and inactive calls. The calls are words filed in the database; no cut-off is given here.

Legend:
SH-SY5Y = assay: Cytotoxicity against human SH-SY5Y cells after 48 hrs by MTS reduction assay; format: cell-based
[1] = Inhibition of human recombinant CDK5/p25 expressed in Escherichia coli
[2] = test system: Glycogen synthase kinase-3 (Sus scrofa); assay: Inhibition of pig GSK3alpha/beta
[3] = target: T1, Glycogen synthase kinase-3 (Homo sapiens, UniProt P49840+P49841); assay: Inhibition of GSK3-mediated beta-catenin phosphorylation in human SH-SY5Y cells in presence of MG132 by Western blot analysis
[4] = Lipophilicity, log D of the compound; format: physicochemical; settings: octanol/water
[5] = Solubility in water; format: physicochemical
Procedure, shortened: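 Excess solid in double-distilled water was sonicated 5 min, then stirred overnight to equilibrium at 25 ± 0.1 °C and centrifuged. Supernatant absorbance was read at 515–518 nm and quantified against per-compound standard reference curves.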

[6] = Dissociation constant, pKa of the compound; format: physicochemical
[7] = target: T1, Glycogen synthase kinase-3; assay: Inhibition of GSK3-mediated beta-catenin phosphorylation in human SH-SY5Y cells in presence of MG132 by ELISA
Rat1 = assay: Effect on circadian rhythm in Pper2::Fluc transfected Rat1 cells assessed as shortening of period length at 10 uM; format: functional, cell-based; settings: Rattus norvegicus
Procedure, shortened: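 Rat-1 fibroblasts stably carrying PPer2::Fluc, grown to confluence, synchronized with 0.1 μM dexamethasone (1 h in Experimental, 2 h in legend), then moved to phenol-red-free assay medium with 0.1 mM luciferin. Compounds at 10 μM added before dish sealing and left continuously; DMSO solvent control. Luminescence recorded 4–5 days or more; period derived by regression analysis.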

T1 sequence (P49840 whole entry, looked up): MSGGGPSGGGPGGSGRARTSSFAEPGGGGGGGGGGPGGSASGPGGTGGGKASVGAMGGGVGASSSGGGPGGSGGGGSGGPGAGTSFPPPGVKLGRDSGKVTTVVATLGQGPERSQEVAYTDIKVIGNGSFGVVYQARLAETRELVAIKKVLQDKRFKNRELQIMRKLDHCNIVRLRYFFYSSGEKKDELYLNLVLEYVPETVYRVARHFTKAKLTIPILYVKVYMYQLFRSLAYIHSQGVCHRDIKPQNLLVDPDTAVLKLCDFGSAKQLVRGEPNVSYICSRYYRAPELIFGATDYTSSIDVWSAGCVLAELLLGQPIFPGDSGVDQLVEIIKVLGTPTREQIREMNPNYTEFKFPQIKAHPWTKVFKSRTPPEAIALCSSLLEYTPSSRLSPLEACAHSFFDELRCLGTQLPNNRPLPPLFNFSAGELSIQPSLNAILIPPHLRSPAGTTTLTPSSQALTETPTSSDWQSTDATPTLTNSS
T1 sequence (P49841 whole entry, looked up): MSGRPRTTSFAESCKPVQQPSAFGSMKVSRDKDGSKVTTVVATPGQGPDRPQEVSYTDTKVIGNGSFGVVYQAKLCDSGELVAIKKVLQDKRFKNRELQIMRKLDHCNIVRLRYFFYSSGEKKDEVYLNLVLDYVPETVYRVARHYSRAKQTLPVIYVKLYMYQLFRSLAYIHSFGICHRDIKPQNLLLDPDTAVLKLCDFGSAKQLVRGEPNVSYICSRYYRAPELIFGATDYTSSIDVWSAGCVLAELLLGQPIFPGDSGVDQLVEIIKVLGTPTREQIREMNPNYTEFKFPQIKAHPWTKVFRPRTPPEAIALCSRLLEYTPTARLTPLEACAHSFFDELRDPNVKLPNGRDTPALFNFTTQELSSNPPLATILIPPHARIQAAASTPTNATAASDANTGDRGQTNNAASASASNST

SMILES | IC50 [1] [nM] | IC50 [2] [nM] | logD [4] | solubility thermodynamic [5] [µg/mL] | IC50 (SH-SY5Y; Homo sapiens, SH-SY5Y, 48 h) [nM] | pKa [6] | also measured
CCN(CC)CCO/N=C1/C(=C2/C(=O)Nc3cc(Br)ccc32)Nc2ccccc21 | 20 | 35 | – | – | – | – | IC50 (SH-SY5Y; sh-sy5y): 78000 nM
COCCN1CCN(CCO/N=C2/C(=C3/C(=O)Nc4cc(Br)ccc43)Nc3ccccc32)CC1 | 500 | 11 | – | – | – | – | –
Cn1c(O)c(-c2[nH]c3ccccc3c2N=O)c2ccc(Br)cc21 | – | – | – | – | – | – | Activity [3]: inactive
CCN(CC)CCO/N=C1/C(=C2/C(=O)Nc3cc(Br)ccc32)Nc2ccccc21.Cl | 40 | 27 | 1.19 | 192 | > 100000 | 9.38 | –
O=C1Nc2cc(Br)ccc2/C1=C1/Nc2ccccc2/C1=N\OCCN1CCNCC1 | – | – | – | – | – | – | IC50 (SH-SY5Y; sh-sy5y): 13200 nM; IC50 [7]: 150 nM
O=C1Nc2cc(Br)ccc2/C1=C1/Nc2ccccc2/C1=N\OCCN1CCN(CCOCCO)CC1 [listing 1 of 2 here] | – | – | – | – | – | – | Activity (Rat1): Active
Cl.Cl.O=C1Nc2cc(Br)ccc2/C1=C1/Nc2ccccc2/C1=N\OCCN1CCN(CCOCCO)CC1 | 330 | 33 | 1.46 | 4250 | 97600 | 7.58 | –
O=C1Nc2cc(Br)ccc2/C1=C1/Nc2ccccc2/C1=N\OCC(O)CO (stereo unspecified) | 25 | 34 | – | – | 940 | – | –
O=C1Nc2cc(Br)ccc2/C1=C1/Nc2ccccc2/C1=N\OCCN1CCCC1 | 130 | 26 | – | – | – | – | IC50 (SH-SY5Y; sh-sy5y): 5500 nM
O=C1Nc2cc(Br)ccc2/C1=C1/Nc2ccccc2/C1=N\OCCN1CCN(CCOCCO)CC1 [listing 2 of 2 here] | 310 | 14 | – | – | – | – | IC50 [7]: 2900 nM
CCN(CC)C(=O)O/N=C1/C(=C2/C(=O)Nc3cc(Br)ccc32)Nc2ccccc21 | 10000 | 30 | – | – | > 100000 | – | –
COCCN1CCN(CCO/N=C2/C(=C3/C(=O)Nc4cc(Br)ccc43)Nc3ccccc32)CC1.Cl.Cl | 400 | 20 | 1.9 | 570 | > 100000 | 7.47 | –
O=C1Nc2cc(Br)ccc2/C1=C1/Nc2ccccc2/C1=N\OCCO | > 10000 | – | – | – | > 100000 | – | –
CN1CCN(CCO/N=C2/C(=C3/C(=O)Nc4cc(Br)ccc43)Nc3ccccc32)CC1.Cl.Cl | 300 | 5 | 1.74 | 1500 | 5400 | 7.65 | –
O=C1Nc2cc(Br)ccc2/C1=C1/Nc2ccccc2/C1=N\OCCBr | > 10000 | 140 | – | – | > 100000 | – | –
Cl.O=C1Nc2cc(Br)ccc2/C1=C1/Nc2ccccc2/C1=N\OCCN(CCO)CCO | – | – | – | – | – | – | IC50 [7]: 320 nM
CN(C)CCO/N=C1/C(=C2/C(=O)Nc3cc(Br)ccc32)Nc2ccccc21.Cl | – | – | 1.69 | 141 | – | 8.59 | –
CN(CCO/N=C1/C(=C2/C(=O)Nc3cc(Br)ccc32)Nc2ccccc21)CC(O)CO (stereo unspecified) | 240 | 67 | – | – | 5800 | – | –
Cl.Cl.O=C1Nc2cc(Br)ccc2/C1=C1/Nc2ccccc2/C1=N\OCCN1CCNCC1 | 180 | – | -0.87 | 1610 | – | 8.85 | IC50 (SH-SY5Y; sh-sy5y): 5900 nM; IC50 [7]: 220 nM
CN1CCN(CCO/N=C2/C(=C3/C(=O)Nc4cc(Br)ccc43)Nc3ccccc32)CC1 | 400 | 7 | – | – | – | – | –
O=C1Nc2cc(Br)ccc2/C1=C1/Nc2ccccc2/C1=N\OCCN1CCN(CCO)CC1 | – | – | – | – | – | – | IC50 [7]: 700 nM
Cl.Cl.O=C1Nc2cc(Br)ccc2/C1=C1/Nc2ccccc2/C1=N\OCCN1CCN(CCO)CC1 | – | – | 1.41 | 1140 | – | 7.65 | –
Cl.O=C1Nc2cc(Br)ccc2/C1=C1/Nc2ccccc2/C1=N\OCCN1CCCC1 | 100 | 54 | 1.16 | 195 | 4200 | 9.18 | –
O=C1Nc2cc(Br)ccc2/C1=C1/Nc2ccccc2/C1=N\OCCN(CCO)CCO | – | – | – | – | 6600 | – | –
